Data reported in publication PMC9122039 (Chembiochem : a European journal of chemical biology, 2022).
Where a SMILES comes first, the peptide text is derived from it. The star is where a group is joined. Cbz = O=C(OCc1ccccc1)*

Experiments:
Assay type in all cases: cell-based
[1] = test system: proteasome in HEK-293T cells; test: Flow cytometry with probe 3; settings: modulator 1 h, then 3 for 1 h, rinsed with PBS
Outline: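 HEK-293T cells get the test compound (stimulator or inhibitor) for 1 h. The BODIPY-epoxomicin probe is then added and incubated another hour. Cells are pelleted and rinsed with PBS to remove unreacted probe. Probe fluorescence is measured by flow cytometry against DMSO-treated samples.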

[2] = test system: proteasome (β2 and β5 subunits) in HEK-293T cells; settings: then 3 at 500 nM 1 h; for change of proteasome activity: modulator 5 μM 1 h; for increase of proteasome labeling over DMSO treated samples: modulator 25 μM 1 h; for effect of inhibitor on labeling by 3: inhibitor at two concentrations 1 h
Outline: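 HEK-293T cells pre-treated 1 h with the test compound (stimulators and inhibitors, each at two concentrations) or DMSO. BODIPY-epoxomicin probe then added at 500 nM for 1 h (2 h total). Proteasome bound by the probe is resolved by SDS-PAGE and in-gel fluorescence is scanned. β2 and β5 band signals are quantified and normalised to DMSO; error bars are standard deviation.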

[3] = test system: proteasome in HEK-293T cells; test: Confocal microscopy with probe 3; settings: modulator 25 μM 1 h, then 3 at 500 nM 1 h, PBS wash
Outline: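 HEK-293T cells on poly-D-lysine-coated glass coverslip chambers; test compound (proteasome stimulator or inhibitor) at 25 μM for 1 h, then BODIPY-epoxomicin probe at 500 nM for another hour. PBS wash removes extracellular or unbound probe. Controls: DMSO plus probe (basal activity) and DMSO without probe. Imaged by confocal in bright field and BodipyFL green channel, with overlay.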

Row | Compound | change of fluorescent signal of 3 over DMSO treated samples (flow cytometry) [1] | change of proteasome activity [2] | increase of proteasome labeling over DMSO treated samples [2] | change of intracellular fluorescent signal of 3 (confocal microscopy) [3] | effect of inhibitor on labeling by 3 [2]
1 | CN1CCN(CCCN2c3ccccc3Sc3ccc(C(F)(F)F)cc32)CC1 [TFP, trifluoperazine] | increase | significant increase in activity | at least 40% | – | –
2 | CC(C)C[C@@H](C=O)NC(=O)[C@H](CC(C)C)NC(=O)[C@H](CC(C)C)NC(=O)OCc1ccccc1 [MG-132] (Cbz-Leu-Leu-Leu-aldehyde) | decrease | – | – | significantly decreased the signal | prevented the binding of (3)
3 | epoxomicin | – | – | – | – | prevented the binding of (3)
4 | Clc1ccc(COC(Cn2ccnc2)c2ccc(Cl)cc2Cl)c(Cl)c1 (stereo not drawn) [MO, Miconazole] | increase | significant increase in activity | at least 40% | remarkable increase in fluorescent signal | –
5 | CCCCC/C=C\C/C=C\C/C=C\C/C=C\CCCC(=O)Nc1ccc(O)cc1 [AM-404] | – | – | at least 40% | – | –
